Compound activity as filed in PubChem BioAssay.
This is a sample that favours compounds with a hit; in the whole collection about 3.5% have one here.
RGS4 pot: RGS4 potentiators or activators, primary screen, cell-based, HEK293 M3R inducible RGS4, calcium flux. B-score at 10 µM. 310,000 tested, 0.92% active. carbachol calcium flux Fluo4; hits give low values;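 active means B-score of the integrated calcium signal more than 4 SD below the library mean, with starting fluorescence not abnormally high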;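 further: negative B-score means reduced calcium response which marks RGS4 activation or potentiation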
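Detection: kinetic calcium fluorescence imaging with Fluo4-AM dye, 2 µM / Material: HEK293 cells with stable M3R and inducible RGS4 / Schedule: recording 10 s baseline at 1 Hz, 100 s post-agonist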
RGS4 inh: RGS4 inhibitors, primary screen, cell-based, HEK293 M3R inducible RGS4, calcium flux | Regulator of G-protein signaling 4 (Homo sapiens), P49798 | Fluo-4 calcium flux; hits give high values; triggered by carbachol at its EC20 | B-score at 10 µM | 310,000 tested, 0.45% active | AID 463165, 2010;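 active means B-score, a plate-corrected calcium signal, over three deviations above library mean, with baseline fluorescence within five deviations of library mean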;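 further: RGS4 expression induced by doxycycline in cells with stable M3 receptor; B-score is computed from the integrated fluorescence ratio over baseline after carbachol; higher B-score means a larger calcium signal and so more RGS4 inhibition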
Target sequence (P49798 whole entry, looked up): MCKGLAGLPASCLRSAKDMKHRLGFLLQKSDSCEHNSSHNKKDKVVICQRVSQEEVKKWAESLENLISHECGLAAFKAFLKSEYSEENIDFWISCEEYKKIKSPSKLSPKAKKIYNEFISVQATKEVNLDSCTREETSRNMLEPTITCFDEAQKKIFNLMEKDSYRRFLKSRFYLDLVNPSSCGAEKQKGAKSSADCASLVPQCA
MrgX1 PAM: positive allosteric modulators of MrgX1, primary screen, HEK293 cells, Fluo-4 calcium flux; FDSS; hits give high values; B-score at 10 µM; 310,000 tested, 0.63% active; AID 588675, 2011;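 active means plate-corrected calcium response at least 3 library SD above typical, normal starting fluorescence, not activating the receptor alone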;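 further: compound read alongside a low EC10 to EC30 dose of BAM8-22 agonist; peak minus trough fluorescence over baseline measured at the second addition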
Target sequence (Q96LB2 whole entry, looked up): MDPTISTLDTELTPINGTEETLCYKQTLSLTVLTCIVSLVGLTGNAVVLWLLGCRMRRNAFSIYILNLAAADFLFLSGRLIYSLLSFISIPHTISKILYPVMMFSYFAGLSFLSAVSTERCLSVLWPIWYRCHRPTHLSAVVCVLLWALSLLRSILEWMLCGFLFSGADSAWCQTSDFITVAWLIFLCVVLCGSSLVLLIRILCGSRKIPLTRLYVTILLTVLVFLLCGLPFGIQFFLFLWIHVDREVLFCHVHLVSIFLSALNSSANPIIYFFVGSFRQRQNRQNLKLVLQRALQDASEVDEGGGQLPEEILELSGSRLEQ
MrgX1 ag: agonists of human MrgX1 receptor, primary screen, HEK293 cells, Fluo-4 calcium flux. B-score at 10 µM. Fluo-4 calcium fluorescence, agonist mode; hits give high values. AID 588627, 2011. Mas-related G-protein coupled receptor member X1 (Homo sapiens), Q96LB2. 310,000 tested, 0.44% active;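 active means calcium response B-score plate-corrected fluorescence ratio at least 3 library SD, with starting fluorescence B-score inside 5 SD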
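Test system: HEK293 cells stably expressing human MrgX1 receptor; Input: fifteen thousand cells per well; Dosing: compound delivered in addition one of three; Schedule: overnight seeding, then 1 h dark dye loading; Technique: Fluo-4 NW calcium fluorescence; Measure: B-scored fluorescence response ratio; Controls: positive and negative controls per plate.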
MrgX1 antag: antagonists of human MrgX1 receptor, primary screen, HEK293 cells, Fluo-4 calcium flux; BAM8-22 antagonism; hits give low values; B-score at 10 µM; AID 588676, 2011; Mas-related G-protein coupled receptor member X1 (Homo sapiens), Q96LB2; 310,000 tested, 1.3% active;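 active means calcium-response B-score plate-corrected more than 3 library SD below zero, starting fluorescence within 5 deviations, no agonist response on first addition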;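 further: peak minus trough fluorescence over baseline after final BAM8-22 challenge near maximal dose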
RGS4 inh valid: enhanced carbachol calcium response, M3R/RGS4 cells, RGS4 inhibitor project, cell-based, validation screen, HEK293 M3R/RGS4, calcium flux. AID 492999, 2010. carbachol calcium Fluo-4 fluorescence; carbachol added at its EC20; 0 = buffer wells, 100 = carbachol control. shares compounds with RGS4 inh. calcium response, % at 10 µM. 1,700 tested, 65% active;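 active means duplicate-averaged calcium response above the buffer-only control mean plus 5 SD of those controls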;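 further: integrated fluorescence ratio F max minus min over baseline F0; higher response in RGS4-induced cells means RGS4 inhibition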
M3R Ca ctr: carbachol calcium response in non-induced M3R cells, confirmation, counter-screen for RGS4 inhibitor project, cell-based, HEK293 M3R; activity (percent), % at 10 µM; shares compounds with RGS4 inh; AID 493000, 2010; 1,900 tested, 20% active; carbachol calcium Fluo-4; submaximal (EC20) carbachol stimulus; buffer wells 0%, carbachol control wells 100%; call rule not given here;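 further: RGS4 induction absent so cells express M3R without RGS4; higher means more calcium signal and flags a non-specific hit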
M3R basal Ca ctr: signal in non-induced cells without carbachol, RGS4 inhibitor counter-screen; HEK293 M3R/RGS4 non-induced, Fluo-4 calcium, no carbachol; normalised: buffer wells 0%, carbachol wells 100%; 1,900 tested, 22% active; calcium response (agonist-mode artifact), % at 10 µM; shares compounds with RGS4 inh;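 active means duplicate-averaged calcium rise in uninduced cells above buffer wells' mean plus 5 SD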
A number is an active result; n = inactive; x = no result shown.

SMILES	RGS4 pot	RGS4 inh	MrgX1 PAM	MrgX1 ag	MrgX1 antag	RGS4 inh valid	M3R Ca ctr	M3R basal Ca ctr
O=C(CNc1n[nH]c(=O)[nH]c1=O)N/N=C/C1CC=CCC1 (centres undefined)	n	n	n	n	n	x	x	x
O=C(Oc1cccc2cccnc12)c1ccc(Br)o1	n	4.7	n	n	n	42%	n	n
CCOc1ccccc1N(CC(=O)NC1CCCCC1)C(=O)CCC(=O)Nc1cc(C)ccn1	n	n	n	n	n	x	x	x
Cc1c(C(=O)Oc2cccc3cccnc23)cccc1[N+](=O)[O-]	n	10	n	n	n	56%	n	n
Cc1nc(C(N)=O)c(N)n1CCc1ccccc1	n	n	n	n	n	x	x	x
Brc1ccc([C@H]2CN3CCSC3=N2)cc1	n	n	n	n	n	x	x	x
O=C(N/N=C/c1ccc(O)cc1)NC12CC3CC(CC(C3)C1)C2	n	5.2	n	n	n	20%	58%	11%
CCCOc1ccccc1/C=C1\SC(N2CCCCC2)=NC1=O	n	n	n	n	n	x	x	x
COC(=O)CCN(C(=O)c1ccc(Cl)c([N+](=O)[O-])c1)c1ccccn1	n	n	n	n	n	x	x	x
O=C1c2[nH]nc(-c3ccccc3O)c2C(c2cccc(Cl)c2)N1Cc1ccco1 (centres undefined)	n	8.1	n	n	n	25%	n	n
O=C(CSc1ccc(F)cc1)Nc1ccccc1N1CCOCC1	n	n	n	n	n	x	x	x
CC(NC(=O)C1CSC2(C)CCC(=O)N12)c1ccccc1Cl (centres undefined)	n	n	n	n	n	x	x	x
COC(=O)c1ccccc1NC(=O)C1CCCC1	n	n	n	n	n	x	x	x
O=C(COc1ccccc1Cl)Nc1ccc(N2CCN(C(=O)c3ccccc3)CC2)cc1	n	n	n	n	n	x	x	x
Cc1ccc(S(=O)(=O)/N=C2/NC(=O)/C(=C/c3ccccc3)S2)cc1	n	n	n	n	n	n	n	n
CN1CCN(C(=O)CSc2ccc(C(F)(F)F)cc2[N+](=O)[O-])CC1	n	n	n	n	n	x	x	x
Cc1ccc(/C=C/c2nc3ccccc3[nH]2)o1	n	14	n	n	n	n	n	n
C=CCn1c(SC(C)CC)nc(O)cc1=O (centres undefined)	n	4.8	n	n	n	n	n	n
O=C(Cc1ccc(S(=O)(=O)N2CCOCC2)s1)Oc1ccc(F)cc1	n	n	n	n	n	x	x	x
CCOC(=O)C(=Cc1ccc(-n2ccnc2)cc1)C(=O)OCC	n	13.1	n	n	n	18.5%	n	n
COc1ccc(-c2cnnn2-c2ccc(NC(=O)c3ccco3)cc2)cc1OC	n	4.7	n	n	n	6.0%	n	n
CC(C)CC(=O)Nc1ccnc(-c2ccncc2)n1	n	n	n	n	n	x	x	x
CCc1cccc(CC)c1NC(=S)NCCc1c(C)[nH]c2ccccc12	n	6.2	n	n	n	22%	n	n
CCc1cc(-c2[nH]ncc2-c2ccc([N+](=O)[O-])cc2)c(O)cc1OC	n	12	26	n	n	34%	n	n
CCCOc1ccc(C(=O)CCNC(Cc2c[nH]c3ccccc23)C(=O)O)cc1 (centres undefined)	n	6.71	n	n	n	10.0%	46.0%	27.0%
SMILES	RGS4 pot	RGS4 inh	MrgX1 PAM	MrgX1 ag	MrgX1 antag	RGS4 inh valid	M3R Ca ctr	M3R basal Ca ctr
COc1ccc(C2SCC(=O)N2Cc2ccccc2)cc1 (centres undefined)	n	n	n	n	n	x	x	x
CCOc1cc(/C=C\[N+](=O)[O-])ccc1OCC(=O)Nc1ccccc1C	n	43	n	n	n	54%	47%	n
O=C(NCCN1C(=O)S/C(=C\c2ccc(Cl)c(Cl)c2)C1=O)C1COc2ccccc2O1 (centres undefined)	n	4.9	n	n	n	8.0%	n	n
Cc1noc(NS(=O)(=O)c2ccc(NC(=O)c3nn(-c4ccccc4)ccc3=O)cc2)c1C	n	n	n	n	n	n	n	n
CCOc1c(Cl)cc(CNc2ccc(N3CCCC3)cc2)cc1OC	n	5.7	x	x	x	18%	n	n
CCn1c(CSc2n[nH]c(N)n2)nc2cc(C(=O)O)ccc21	n	n	n	n	n	x	x	x
Cc1cc(N=Cc2c(O)ccc3cc(Br)ccc23)no1	n	9.93	n	n	n	n	n	23.5%
Oc1ccc(-c2csc(-c3ccccc3)n2)cc1O	n	5.8	n	n	n	24%	n	n
COc1ccc2c(c1)-c1nc(NC(=O)c3ccco3)sc1CC2	n	17	n	n	n	48%	59%	n
CCCCN(C)Cc1cc(=O)oc2ccc3ccccc3c12	n	n	n	n	n	x	x	x
COc1ccc(NC(=O)c2ccc(NS(=O)(=O)c3c(C)noc3C)cc2)cc1OC	n	n	n	n	n	x	x	x
Cc1sc(NC(=O)c2ccco2)nc1-c1ccccc1	n	7	n	n	n	31%	n	n
CC1(C)N=C(SCC(=O)Nc2ccc(Cl)cc2)C(c2ccccc2)=N1	n	n	n	n	n	x	x	x
C[C@H]1CN=C(Nc2ccccc2)N1CC1CCCCC1	n	n	n	n	n	x	x	x
O=C(NC(=S)Nc1cccc(Cl)c1Cl)C1CC1	n	n	n	n	n	x	x	x
O=C(O)CC(C(=O)O)n1nc(-c2ccccc2)cc1-c1ccccc1 (centres undefined)	n	n	n	n	n	x	x	x
O=C(CN(CCc1ccccc1)S(=O)(=O)c1ccc(Br)cc1)N/N=C/c1ccc2c(c1)OCO2	n	n	n	n	n	x	x	x
